Neddyl block – inhibitors of human cullin neddylation | P61081+Q13564 | TR-FRET cullin neddylation, biochemical | inhibition, % at 25 µM | 360,000 compounds, 0.58% hits; in the data active = inhibition above about 36%
Target sequence (P61081 whole entry, looked up): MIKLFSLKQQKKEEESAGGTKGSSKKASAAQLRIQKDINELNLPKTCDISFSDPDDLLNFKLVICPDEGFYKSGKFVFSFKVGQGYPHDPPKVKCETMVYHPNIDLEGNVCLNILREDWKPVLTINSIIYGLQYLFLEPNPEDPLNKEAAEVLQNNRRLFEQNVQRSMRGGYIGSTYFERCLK
Target sequence (Q13564 whole entry, looked up): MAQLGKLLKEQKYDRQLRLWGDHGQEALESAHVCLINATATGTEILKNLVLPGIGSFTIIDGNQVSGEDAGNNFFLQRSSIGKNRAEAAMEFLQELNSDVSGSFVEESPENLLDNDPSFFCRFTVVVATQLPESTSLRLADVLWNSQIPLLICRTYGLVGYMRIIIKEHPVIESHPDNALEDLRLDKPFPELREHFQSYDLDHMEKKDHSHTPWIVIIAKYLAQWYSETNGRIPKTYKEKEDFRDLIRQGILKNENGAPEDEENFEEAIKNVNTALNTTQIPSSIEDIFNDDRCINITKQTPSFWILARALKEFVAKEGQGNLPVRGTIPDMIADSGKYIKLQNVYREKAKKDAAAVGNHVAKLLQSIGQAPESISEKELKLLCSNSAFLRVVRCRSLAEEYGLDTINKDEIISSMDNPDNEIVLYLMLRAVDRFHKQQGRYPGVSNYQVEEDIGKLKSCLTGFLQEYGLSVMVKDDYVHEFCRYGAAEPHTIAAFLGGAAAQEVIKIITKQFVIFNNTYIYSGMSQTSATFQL
Calb FLC – C. albicans growth modulation with fluconazole. growth inhibition, % (no concentration beside the values). C. albicans CaCi-2 + fluconazole, Alamar Blue growth, 48 h. 300,000 compounds, 0.57% hits. AID 1979;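 active = growth inhibition above about 58% in most replicates, limit read from the data, passing the limit was not always enough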;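 also: all wells also contain fluconazole at 8 µg/ml as a sub-toxic cotreatment; 0% = median of DMSO wells and 100% = median of geldanamycin control wells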
FXN GAA850 act – activators of GAA850 frataxin (FXN) promoter; HEK293 lucGAA850 FXN promoter luciferase reporter, 24 h; percent of 10 µM SAHA response; activation, % at 6 µM; 360,000 compounds, 0.56% hits; AID 540364;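 active = activation above the average of all compounds screened plus 3 SD, cutoff fixed separately per campaign, cut at about 7.5% in these data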;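 also: 0% = DMSO wells and 100% = 10 µM SAHA wells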
proCasp3 act – activators of human procaspase-3; recombinant procaspase-3 D3A, Ac-DEVD-pNA absorbance 405 nm; 330,000 compounds, 0.11% hits; P42574; AID 463141; activation, % at 8.5 µM;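 active = activation above the mean of all tested compounds plus 3 SD, cut at about 21% in these data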;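 also: 0% = DMSO alone and 100% = DMSO wells spiked with extra 5 µM PC-3 D3A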
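Assay system – Procaspase-3 D3A mutant, all three cleavage aspartates alanine · Controls – DMSO-only low control, 5 µM PC-3 D3A high control · Schedule – 1 h compound preincubation, 2 h substrate hydrolysis at 25 °C · Signal – 405 nm absorbance of p-nitroaniline, reads at 0 and 120 min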
HIF act – HIF pathway transcriptional activation. U2OS HRE-luciferase reporter, luminescence; normalized: DMSO 0%, desferrioxamine 100%. activation, % at 7.5 µM (by protocol). 300,000 compounds, 0.32% hits. AID 1910;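 active = mean activation of at least 10% of the iron chelator positive control signal, with at least half of replicates also reaching 10%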
proCasp7 act – activates human procaspase-7, counter-screen for procaspase-3 activators; P55210; 330,000 compounds, 0.093% hits; recombinant procaspase-7, Ac-DEVD-pNA absorbance 405 nm; D23A/D198A/D206A triple mutant, cannot self-cleave; scale: DMSO 0, 5 µM enzyme 100; activation, % at 8.5 µM;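 active = percent activation above the screen-wide mean plus 3 SD, cut at about 25% in these data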
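Material: Procaspase-7 triple mutant (PC-7 D3A) | Quantity: 2 µM procaspase-7 mutant as dispensed | Reagent: DEVD-pNA substrate | Times: 1 h preincubation, 2 h reaction | Technique: 405 nm absorbance of p-nitroaniline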
GAA30 counter – GAA30 FXN promoter activation counter-screen. shares compounds with FXN GAA850 act. HEK293 lucGAA30 FXN promoter luciferase, 24 h; DMSO = 0%, 5 µM ipriflavone = 100%. activation, % at 6 µM. 1,900 compounds, 66% hits;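 active = mean activation above the mean of solvent-only control wells plus 3 SD, cut at about 22% in these data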;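 also: counterscreen of GAA850 promoter hits where activity marks nonselective or luminescence artifacts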
FXN GAA850 conf – confirmation of GAA850 frataxin (FXN) promoter activators; shares compounds with FXN GAA850 act; 1,900 compounds, 86% hits; HEK293 lucGAA850 FXN promoter luciferase reporter, 24 h; 100% = activation by SAHA; activation, % at 6 µM;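 active = mean activation above a set limit taken from the primary screen, cut at about 8% in these data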;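 also: 0% = DMSO wells and 100% = 10 µM SAHA wells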
Active calls of the source: *; ? = inconclusive; / = no result shown. Shown are actives, neighbours in structure and some others; about 1.9% of the full set was active somewhere.

SMILES	Neddyl block	Calb FLC	FXN GAA850 act	proCasp3 act	HIF act	proCasp7 act	GAA30 counter	FXN GAA850 conf
CC(=O)Nc1ccc(S(=O)(=O)Nc2nc3ccccc3nc2Nc2ccc3ccccc3c2)cc1	/	-7.8	0.3	-4.6	1.9	-5.6	/	/
O=C(c1cc2ccccc2oc1=O)N1CCOCC1	-5.1	-1.9	7.7*	5.9	2.5	5.3	101.5*	33.9*
N#Cc1cccc(-c2csc(C(O)(c3ccccc3)C(F)(F)F)n2)c1 (stereo not drawn)	-12.2	/	1.9	/	/	/	/	/
Cc1ccc(-n2ncc(Cl)c2C(=O)NC2CC2)cc1	-17.3	-43.7	8.6*	4.5	2.6	0.8	110.3*	32.1*
O=C(Nc1ccc(OC(F)(F)F)cc1)C1CCCN(C(=O)c2ccc(Cl)cc2)C1 (stereo not drawn)	-0.1	/	0.0	-1.1	/	-15.5	/	/
N#Cc1ccc(-c2nc3ccc(Br)cc3c(=O)n2O)cc1	-13.7	-5.2	1.8	3.8	-10.5	-5.5	/	/
CCOC(=O)c1sc(=NC(=O)c2ccccc2Br)n(C)c1C	-85.2	5.7	10.9*	3.9	5.7	1.9	106.3*	28.9*
c1ccc(CNc2nc(NCc3ccccc3)c3sccc3n2)cc1	-4.3	/	10.2*	/	/	/	46.1*	16.6*
COc1cc2c(cc1OC)-c1cc(OCc3cccnc3)nc(=O)n1CC2	/	/	8.8*	/	/	/	13.8	12.9*
CC(C)Oc1ccc(C(=O)NCC(=O)N2CCN(S(=O)(=O)/C=C/c3ccccc3)CC2)cc1	-14.3	/	-0.4	1.6	/	-0.7	/	/
COc1ccc(-c2noc(-c3ccoc3C)n2)cc1OC	-2.8	3.3	7.8*	-5.3	5.0	-1.8	96.3*	33.0*
Cc1ccc(NS(=O)(=O)c2cc(OCC(N)=O)c(C)cc2Cl)cc1C	-2.8	9.1	-4.8	3.0	-1.0	2.4	/	/
c1nc(NCc2ccc3c(c2)OCO3)c2cc(-c3ccc4c(c3)OCCO4)ccc2n1	34.4	/	0.6	2.0	/	6.6	/	/
Cc1cc(O)c(NC(=O)c2cccc([N+](=O)[O-])c2)cc1C	-18.9	-0.4	7.6*	-0.5	2.5	8.7	91.1*	30.5*
O=C1CCCN1CCCNc1ncnc2c1cnn2-c1ccc(Cl)cc1	34.4	-4.1	14.8*	-1.8	0.2	4.1	75.7*	32.8*
Cc1noc(C)c1S(=O)(=O)NC(=O)C1(C)CCN1C(=O)C1(c2ccc(Cl)cc2)CCC1 (stereo not drawn)	-7.9	/	-0.8	/	/	/	/	/
CC(C)(C)c1ccc2c(c1)C(=O)c1ccccc1C2=O	-76.9	-3.6	7.9*	-6.4	0.4	1.5	111.3*	38.3*
c1cnc2ccc(C(c3nnnn3C3CCCCC3)N3CCN4CCCC4C3)cc2c1 (stereo not drawn)	-2.6	2.2	-0.6	3.0	0.3	8.6	/	/
COc1cc(/C=N/Nc2ncnc3sc4c(c23)CCC4)ccc1O	5.9	-6.6	19.7*	/	1.6	/	67.4*	19.9*
N#C/C(=C/c1ccc(N2CCCCC2)o1)c1cccc(F)c1	-10.1	30.9	14.6*	-4.7	3.2	-20.6	106.4*	41.4*
COc1ccccc1N1CCN(c2cc(=O)n(-c3ccc(Br)cc3)c(=O)[nH]2)CC1	-7.5	/	11.3*	8.7	/	0.5	18.6	12.0*
S=C(c1ccc(-c2ccccc2Cl)o1)N1CCCCC1	-6.7	-9.2	8.6*	6.8	2.8	3.8	112.8*	39.2*
Cc1cc(C)n2nc(-c3ccc(F)cc3)cc2n1	36.4	/	7.0	/	/	/	/	/
Cc1nc2ccc(NC(=O)C3(C)CCCN(C(C)C)C3)cc2o1 (stereo not drawn)	-7.7	/	0.6	/	/	/	/	/
COCCn1c2nc(=O)n(-c3ccccc3)c(=O)c-2nc2ccccc21	2.5	/	-1.2	/	/	/	/	/
SMILES	Neddyl block	Calb FLC	FXN GAA850 act	proCasp3 act	HIF act	proCasp7 act	GAA30 counter	FXN GAA850 conf
CN1CCN(C(=O)c2ccc(-c3cccs3)s2)CC1	/	-8.2	1.4	-7.1	2.6	2.2	/	/
CCOc1ccc(NC(=O)CN(C)C(=O)c2ccc(OCC(=O)N3CCOCC3)c(OC)c2)cc1OCC	-10.8	/	1.5	/	/	/	/	/
N#CC1=C(N)C(C#N)(C#N)[C@H](c2ccncc2)[C@H]2CC3(CC=C12)OCCO3	-15.9	?	0.8	-1.0	-0.4	-1.0	/	/
Cc1ccc(NNC(=O)c2cc(C(C)(C)C)nn2Cc2ccccc2)cc1	4.3	1.2	1.5	-2.4	0.0	-1.8	/	/
COC(=O)c1c(-c2ccccc2)csc1NC(=O)c1ccco1	/	12.5	10.8*	5.3	3.1	1.1	109.5*	44.5*
CC1=CC(=C(C#N)c2nc3ccccc3s2)C=C(C)N1CC1CCCO1 (stereo not drawn)	23.1	-5.1	7.8*	-22.4	0.7	-24.0	39.0*	32.1*
COc1cc2c(cc1OC)-c1cc(Nc3ccccc3Br)nc(=O)n1CC2	16.5	-2.9	9.2*	2.5	3.1	-1.1	17.8	15.6*
Fc1ccc(N2CCN(c3cnc4ccccc4n3)CC2)cc1	-9.5	-17.1	7.9*	1.9	5.5	-1.6	106.1*	41.4*
COc1ccc2c(c1)Cc1sc(NC(C)=O)nc1-2	-28.7	4.2	8.2*	-3.9	2.4	6.9	111.1*	31.9*
CC(=O)Cn1c2ccccc2n2nc(CCC(=O)O)c(=O)nc12	/	17.6	-0.5	-2.3	0.1	13.3	/	/
COc1ccccc1NC(=O)c1ccc(NS(=O)(=O)c2cccc3cccnc23)cc1	-5.3	-1.1	8.6*	2.8	-0.9	0.2	15.6	9.8*
C[C@H](CO)N1C[C@H](C)[C@H](CN(C)S(=O)(=O)c2cccs2)Oc2ccc(NC(=O)Nc3ccc4c(c3)OCO4)cc2CC1=O	-10.3	/	10.3*	-1.5	/	2.6	21.4	11.3*
CCCCCC(=C/c1ccccc1)/C=N/Nc1ccc(S(=O)(=O)N2CCOCC2)cc1[N+](=O)[O-]	-15.6	/	-0.1	/	/	/	/	/
CCCOc1cccc(-c2cc(C(=O)N/N=C/c3ccccn3)c3ccccc3n2)c1	10.3	-0.9	-9.4	/	0.7	/	/	/
COCCCNC(=S)Nc1ccc(C)cc1	-0.5	-3.6	-0.8	2.6	0.9	5.2	/	/
O=C(CCC1CCN(Cc2nccs2)CC1)Nc1ccccc1	6.8	/	0.4	/	/	/	/	/
CCOC(=O)c1c(NC(=O)CSc2c[nH]c3ccccc23)sc2c1CCCC2	8.8	2.9	0.6	2.5	0.0	1.6	/	/
